The values that follow come from ChEMBL document CHEMBL1156185, “A class of 3S-2-aminoacyltetrahydro-beta-carboline-3-carboxylic acids: their facile synthesis, inhibition for platelet activation, and high in vivo anti-thrombotic potency” (J Med Chem, 2010).

A short description of assay [1]: Antiplatelet aggregation activity against platelet-activating factor-induced pig platelet aggregation after 5 mins by aggregometer. The assay is classed as functional, cell-based. The conditions noted are these: Sus scrofa. Put shortly:
(§1)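 Pig blood from six pigs was spun at 1000 rpm for 10 min to give PRP, then at 1500g for 10 min to give PPP. PRP was adjusted to 2 × 10⁸ platelets/mL with autologous PPP. Test agent or NS was added at final 100 µM–1 nM. Agonists were at final concentrations of ADP 10 µM, AA 350 µM, PAF 0.1 µM and thrombin 0.1 U/mL. Light-transmission peak was read at 37 °C over 5 min, in sextuplicate. IC50 was taken from the concentration–inhibition curve.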

Assay [2] can be described thus: Antiplatelet aggregation activity against ADP-induced pig platelet aggregation after 5 mins by aggregometer. The assay is classed as functional, cell-based. The note with it: Sus scrofa. Put shortly: as §1
Assay [3] is described as follows: Antiplatelet aggregation activity against arachidonic acid-induced pig platelet aggregation after 5 mins by aggregometer. The conditions noted are these: Sus scrofa. Type of assay: functional, cell-based. Put shortly: as §1
The subject of assay [4] is Rattus norvegicus. The assay is described as follows: Antithrombotic activity in Wistar rat arterioveinos cannula model assessed as reduction of thrombus weight at 1 umol/kg, iv. Type of assay: functional. The gist of the method:
(§2)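 Male Wistar rats, 250–300 g. Agents were dissolved in NS and kept on ice. Heparin sodium was injected into a thread-containing polyethylene cannula, then NS or agent was injected intravenously. The cannula joined the right carotid artery to the left jugular vein, and blood flowed through it for 15 min. Wet thrombus weight on the thread was recorded as mean ± SD, n = 12.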

The subject of assay [5] is Platelet. The assay is described as follows: Ratio of IC50 for arachidonic acid-induced pig platelet aggregation to IC50 for ADP-induced pig platelet aggregation. Type of assay: functional, Sus scrofa. The gist of the method: (§3)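 Fold ratios of IC50 values. Each IC50 came from pig PRP (2 × 10⁸ platelets/mL) light-transmission aggregometry at 37 °C for 5 min, in sextuplicate, with final ADP 10 µM, AA 350 µM, PAF 0.1 µM or thrombin 0.1 U/mL.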

The test system of assay [6] is Platelet. Briefly: Ratio of TCCA IC50 to compound IC50 for ADP-induced pig platelet aggregation. The assay is classed as functional, Sus scrofa. Put shortly:
as §3

A short description of assay [7]: Antiplatelet aggregation activity against thrombin-induced pig platelet aggregation after 5 mins by aggregometer. The assay is classed as functional, cell-based. The note with it: Sus scrofa. The gist of the method:
as §1

Assay [8] deals with Platelet. The assay is described as follows: Ratio of IC50 for platelet-activating factor-induced pig platelet aggregation to IC50 for ADP-induced pig platelet aggregation. The assay is classed as functional, Sus scrofa. Put shortly:
as §3

In assay [9] the test system is Rattus norvegicus. Briefly: Antithrombotic activity in Wistar rat arterioveinos cannula model assessed as reduction of thrombus weight at 100 nmol/kg, iv. Type of assay: functional. Put shortly: as §2
For assay [10], the system named is Platelet. Briefly: Ratio of IC50 for thrombin-induced pig platelet aggregation to IC50 for ADP-induced pig platelet aggregation. Type of assay: functional, Sus scrofa. Put shortly:
as §3

Assay [11] deals with Rattus norvegicus. Briefly: Antithrombotic activity in Wistar rat arterioveinos cannula model assessed as reduction of thrombus weight at 10 nmol/kg, iv. The assay is classed as functional. Put shortly:
as §2

For assay [12], the system named is Rattus norvegicus. The assay is described as follows: Antithrombotic activity in Wistar rat arterioveinos cannula model assessed as reduction of thrombus weight at 100 nmol/kg, po. The assay is classed as functional. Put shortly:
(§4)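 Male Wistar rats received agent in NS, or NS alone, orally. Blood then passed from the right carotid artery to the left jugular vein through a thread-containing polyethylene cannula for 15 min. Wet thrombus weight was reported as mean ± SD, n = 12.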

For assay [13], the system named is Rattus norvegicus. Briefly: Antithrombotic activity in Wistar rat arterioveinos cannula model assessed as reduction of thrombus weight at 1 nmol/kg, iv. Type of assay: functional. Put shortly:
as §2

The test system of assay [14] is Rattus norvegicus. Briefly: Antithrombotic activity in Wistar rat arterioveinos cannula model assessed as reduction of thrombus weight at 167 umol/kg, iv. The assay is classed as functional. The gist of the method:
as §2

The test system of assay [15] is Rattus norvegicus. The assay is described as follows: Antithrombotic activity in Wistar rat arterioveinos cannula model assessed as reduction of thrombus weight at 167 umol/kg, po. The assay is classed as functional. The gist of the method:
as §4

For assay [16], the system named is Rattus norvegicus. Briefly: Antithrombotic activity in Wistar rat arterioveinos cannula model assessed as reduction of thrombus weight at 5 umol/kg, iv. Type of assay: functional. Put shortly: as §2

The structures appear in SMILES notation.

Consider `CC(C)C[C@H](N)C(=O)N1Cc2[nH]c3ccccc3c2C[C@H]1C(=O)O`, for which the IC50 in [1] turned out to be 16.9 nM; in assay [2], 8.7 nM; in [3] it was 26.8 nM; in [7], 34.1 nM. Besides, in the assay with Rattus norvegicus [4], the Activity is on record as 10.55 mg. The Ratio IC50 with Platelet [5] amounted to 3.1; in the assay on Platelet [6], 81; in the assay with Platelet [8], 1.9; in the assay on Platelet [10], 3.9. In addition, the Thrombus weight with Rattus norvegicus [9] is reported as 25.26 mg.

Regarding `CC[C@H](C)[C@H](N)C(=O)N1Cc2[nH]c3ccccc3c2C[C@H]1C(=O)O`, the IC50 in assay [1] was determined as 12.6 nM; in assay [2] it was 6.56 nM; in assay [3], 23.9 nM; in assay [7] it was 27 nM. Besides, the figures for the Activity in the assay with Rattus norvegicus [11], in the assay on Rattus norvegicus [12] and in the assay on Rattus norvegicus [13] were 18.12 mg, 13.88 mg and 25.43 mg, respectively. The Ratio IC50 with Platelet [5] is 3.6; in the assay on Platelet [6] it was 107; in the assay on Platelet [8], 1.9; in the assay on Platelet [10], 4.1. Also, in the assay on Rattus norvegicus [9], the Thrombus weight was found to be 13.74 mg.

With `CC(=O)Oc1ccccc1C(=O)O` [ASPIRIN], the results for the Activity in the assay with Rattus norvegicus [14] and in the assay with Rattus norvegicus [15] were 15.21 mg and 17.9 mg, respectively.

Consider `O=C(O)[C@@H]1Cc2c([nH]c3ccccc23)CN1` [CYCLOMETHYLTRYPTOPHAN], for which the IC50 in assay [1] amounted to 752 nM; in [2], 701 nM; in [3] it was 866 nM; in assay [7], 982 nM. Also, the Activity in the assay on Rattus norvegicus [16] amounted to 18.79 mg.

In general, IC50 refers to the point on the concentration scale where inhibition reaches its midpoint.
